Experimental data published in ChEMBL document CHEMBL4422636, “Investigation of the structural requirements for N-methyl-D-aspartate receptor positive and negative allosteric modulators based on 2-naphthoic acid” (Eur J Med Chem, 2019).
Calls of active or inactive are those of the source. The rule behind the calls is not given here.

What was measured:
[1] = biological target: Glutamate receptor ionotropic, NMDA 2D (Rattus norvegicus) (UniProt Q62645); assay: Positive allosteric modulation of rat GluN2D expressed in Xenopus laevis oocytes assessed as potentiation of L-glutamate/glycine-induced current response at holding potential -60 mV by two-electrode voltage clamp method relative to L-glutamate/glycine; assay type: cell-based; parameters: concentration or dose not given beside the values
Method in brief: (§1)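 Oocytes injected with GluN1a plus GluN2A, 2B, 2C or 2D RNA (1:1–3 molar, 15–30 ng total) and kept in ND-96 at 17°C for 1–5 days. TEVC at −60 mV in HEPES-buffered NaCl/KCl/BaCl2 saline, pH 7.4. […] Curves were fitted to give EC50/IC50 and maximal potentiation or inhibition, mean ± s.e.m.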

[2] = biological target: Glutamate receptor ionotropic, NMDA 2B (Rattus norvegicus) (UniProt Q00960); assay: Agonist activity at rat GluN2B expressed in Xenopus laevis oocytes assessed as effect on current response at holding potential -60 mV by two-electrode voltage clamp method relative to L-glutamate/glycine; assay type: cell-based
Method in brief: (§2)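 GluN1a with one GluN2 subunit; RNAs mixed 1:1–3 molar, 15–30 ng total injected into Xenopus oocytes, which were held in ND-96 at 17°C for 1–5 days. TEVC at −60 mV in 116 mM NaCl, 2 mM KCl, 0.3 mM BaCl2, 5 mM HEPES, pH 7.4. […] Reported as % of agonist-alone response, mean ± s.e.m., n≥4.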

[3] = biological target: Glutamate receptor ionotropic, NMDA 2C (Rattus norvegicus) (UniProt Q00961); assay: Allosteric modulation of rat GluN2C expressed in Xenopus laevis oocytes assessed as L-glutamate/glycine-induced current response at 100 uM at holding potential -60 mV by two-electrode voltage clamp method relative to L-glutamate/glycine; assay type: cell-based; method in brief: as §2
[4] = biological target: T1, Ionotropic glutamate receptor NMDA 1/2D (Rattus norvegicus, UniProt P35439+Q62645); assay: Positive allosteric modulation of rat GluN1/GluN2D expressed in Xenopus laevis oocytes assessed as potentiation of L-glutamate/glycine-induced current response at holding potential -60 mV by two-electrode voltage clamp method; assay type: cell-based; method in brief: as §1
[5] = Solubility of the compound at 100 uM; assay type: physicochemical
Method in brief: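 Compounds were inspected for visible precipitation at the concentrations used in the oocyte assays.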

[6] = biological target: Glutamate receptor ionotropic, NMDA 2B (Rattus norvegicus) (UniProt Q00960); assay: Allosteric modulation of rat GluN2B expressed in Xenopus laevis oocytes assessed as L-glutamate/glycine-induced current response at 100 uM at holding potential -60 mV by two-electrode voltage clamp method relative to L-glutamate/glycine; assay type: cell-based; method in brief: as §2
[7] = biological target: Glutamate receptor ionotropic, NMDA 2A (Rattus norvegicus) (UniProt Q00959); assay: Positive allosteric modulation of rat GluN2A expressed in Xenopus laevis oocytes assessed as potentiation of L-glutamate/glycine-induced current response at holding potential -60 mV by two-electrode voltage clamp method relative to L-glutamate/glycine; assay type: cell-based; parameters: concentration or dose not given beside the values; method in brief: as §1
[8] = biological target: T2, Glutamate NMDA receptor; Grin1/Grin2c (Rattus norvegicus, UniProt P35439+Q00961); assay: Positive allosteric modulation of rat GluN1/GluN2C expressed in Xenopus laevis oocytes assessed as potentiation of L-glutamate/glycine-induced current response at holding potential -60 mV by two-electrode voltage clamp method; assay type: cell-based; method in brief: as §1
[9] = biological target: Glutamate receptor ionotropic, NMDA 2A (Rattus norvegicus) (UniProt Q00959); assay: Agonist activity at rat GluN2A expressed in Xenopus laevis oocytes assessed effect on current response at holding potential -60 mV by two-electrode voltage clamp method relative to L-glutamate/glycine; assay type: cell-based; method in brief: as §2
[10] = biological target: Glutamate receptor ionotropic, NMDA 2C (Rattus norvegicus) (UniProt Q00961); assay: Agonist activity at rat GluN2C expressed in Xenopus laevis oocytes assessed effect on current response at holding potential -60 mV by two-electrode voltage clamp method relative to L-glutamate/glycine; assay type: cell-based; method in brief: as §2
[11] = biological target: Glutamate receptor ionotropic, NMDA 2A (Rattus norvegicus) (UniProt Q00959); assay: Allosteric modulation of rat GluN2A expressed in Xenopus laevis oocytes assessed as L-glutamate/glycine-induced current response at 100 uM at holding potential -60 mV by two-electrode voltage clamp method relative to L-glutamate/glycine; assay type: cell-based; method in brief: as §2
[12] = biological target: Glutamate receptor ionotropic, NMDA 2D (Rattus norvegicus) (UniProt Q62645); assay: Agonist activity at rat GluN2D expressed in Xenopus laevis oocytes assessed as effect on current response at holding potential -60 mV by two-electrode voltage clamp method relative to L-glutamate/glycine; assay type: cell-based; method in brief: as §2
[13] = biological target: T3, Glutamate NMDA receptor; Grin1/Grin2a (Rattus norvegicus, UniProt P35439+Q00959); assay: Positive allosteric modulation of rat GluN1/GluN2A expressed in Xenopus laevis oocytes assessed as potentiation of L-glutamate/glycine-induced current response at holding potential -60 mV by two-electrode voltage clamp method; assay type: cell-based; method in brief: as §1
[14] = biological target: Glutamate receptor ionotropic, NMDA 2C (Rattus norvegicus) (UniProt Q00961); assay: Positive allosteric modulation of rat GluN2C expressed in Xenopus laevis oocytes assessed as potentiation of L-glutamate/glycine-induced current response at holding potential -60 mV by two-electrode voltage clamp method relative to L-glutamate/glycine; assay type: cell-based; parameters: concentration or dose not given beside the values; method in brief: as §1
[15] = biological target: Glutamate receptor ionotropic, NMDA 2D (Rattus norvegicus) (UniProt Q62645); assay: Allosteric modulation of rat GluN2D expressed in Xenopus laevis oocytes assessed as L-glutamate/glycine-induced current response at 100 uM at holding potential -60 mV by two-electrode voltage clamp method relative to L-glutamate/glycine; assay type: cell-based; method in brief: as §2
[16] = biological target: T2, Glutamate NMDA receptor; Grin1/Grin2c; assay: Negative allosteric modulation of rat GluN1/GluN2C expressed in Xenopus laevis oocytes assessed as inhibition of L-glutamate/glycine-induced current response at holding potential -60 mV by two-electrode voltage clamp method; assay type: cell-based; method in brief: as §1
[17] = biological target: T4, Glutamate NMDA receptor; Grin1/Grin2c (Rattus norvegicus) (UniProt P35439+Q00961); assay: Negative allosteric modulation of rat GluN1/GluN2C expressed in Xenopus laevis oocytes assessed as inhibition of L-glutamate/glycine-induced current response at holding potential -60 mV by two-electrode voltage clamp method relative to untreated control; assay type: cell-based; parameters: concentration or dose not given beside the values; method in brief: as §1
[18] = biological target: T5, Glutamate NMDA receptor; Grin1/Grin2b (Rattus norvegicus, UniProt P35439+Q00960); assay: Negative allosteric modulation of rat GluN1/GluN2B expressed in Xenopus laevis oocytes assessed as inhibition of L-glutamate/glycine-induced current response at holding potential -60 mV by two-electrode voltage clamp method; assay type: cell-based; method in brief: as §1
[19] = biological target: Glutamate NMDA receptor; Grin1/Grin2b (Rattus norvegicus) (UniProt P35439+Q00960); assay: Negative allosteric modulation of rat GluN1/GluN2B expressed in Xenopus laevis oocytes assessed as inhibition of L-glutamate/glycine-induced current response at holding potential -60 mV by two-electrode voltage clamp method relative to untreated control; assay type: cell-based; parameters: concentration or dose not given beside the values; method in brief: as §1
[20] = biological target: Ionotropic glutamate receptor NMDA 1/2D (Rattus norvegicus) (UniProt P35439+Q62645); assay: Negative allosteric modulation of rat GluN1/GluN2D expressed in Xenopus laevis oocytes assessed as inhibition of L-glutamate/glycine-induced current response at holding potential -60 mV by two-electrode voltage clamp method relative to untreated control; assay type: cell-based; parameters: concentration or dose not given beside the values; method in brief: as §1
[21] = biological target: T1, Ionotropic glutamate receptor NMDA 1/2D; assay: Negative allosteric modulation of rat GluN1/GluN2D expressed in Xenopus laevis oocytes assessed as inhibition of L-glutamate/glycine-induced current response at holding potential -60 mV by two-electrode voltage clamp method; assay type: cell-based; method in brief: as §1
[22] = biological target: T3, Glutamate NMDA receptor; Grin1/Grin2a; assay: Negative allosteric modulation of rat GluN1/GluN2A expressed in Xenopus laevis oocytes assessed as inhibition of L-glutamate/glycine-induced current response at holding potential -60 mV by two-electrode voltage clamp method; assay type: cell-based; method in brief: as §1
[23] = biological target: Glutamate NMDA receptor; Grin1/Grin2a (Rattus norvegicus) (UniProt P35439+Q00959); assay: Negative allosteric modulation of rat GluN1/GluN2A expressed in Xenopus laevis oocytes assessed as inhibition of L-glutamate/glycine-induced current response at holding potential -60 mV by two-electrode voltage clamp method relative to untreated control; assay type: cell-based; parameters: concentration or dose not given beside the values; method in brief: as §1
[24] = biological target: T4, Glutamate NMDA receptor; Grin1/Grin2c (Rattus norvegicus); assay: Negative allosteric modulation of rat GluN1/GluN2C expressed in Xenopus laevis oocytes assessed as inhibition of 300 uM glutamate/glycine-induced current response at 30 uM at -60 mV holding potential by two-electrode voltage clamp method; assay type: cell-based
[25] = biological target: T4, Glutamate NMDA receptor; Grin1/Grin2c (Rattus norvegicus); assay: Negative allosteric modulation of rat GluN1/GluN2C expressed in Xenopus laevis oocytes assessed as inhibition of 10 uM glutamate/glycine-induced current response at 30 uM at -60 mV holding potential by two-electrode voltage clamp method; assay type: cell-based
[26] = biological target: T5, Glutamate NMDA receptor; Grin1/Grin2b; assay: Positive allosteric modulation of rat GluN1/GluN2B expressed in Xenopus laevis oocytes assessed as potentiation of L-glutamate/glycine-induced current response at holding potential -60 mV by two-electrode voltage clamp method; assay type: cell-based; method in brief: as §1
[27] = biological target: Glutamate receptor ionotropic, NMDA 2B (Rattus norvegicus) (UniProt Q00960); assay: Positive allosteric modulation of rat GluN2B expressed in Xenopus laevis oocytes assessed as potentiation of L-glutamate/glycine-induced current response at holding potential -60 mV by two-electrode voltage clamp method relative to L-glutamate/glycine; assay type: cell-based; method in brief: as §1

Compound	Activity [1] [%]	Activity [2]	Activity [3] [%]	EC50 [4] [µM]	solubility [5]	Activity [6] [%]	Activity [7] [%]	EC50 [8] [µM]	Activity [9]	Activity [10]	Activity [11] [%]	Activity [15] [%]	IC50 [16] [µM]	Activity [17] [%]	IC50 [18] [µM]	Activity [19] [%]	Activity [20] [%]	IC50 [21] [µM]	IC50 [22] [µM]	Activity [23] [%]	other results
CCCCCc1ccc2cc(C(=O)O)ccc2c1	17.3	inactive	126	61	Soluble	102	39	113	inactive	inactive	131	110	–	–	–	–	–	–	–	–	Activity [12]: inactive; EC50 [13]: 26.7 µM; Activity [14]: 42.7%
O=C(O)c1cc2cc(/C=C/c3ccccc3[N+](=O)[O-])ccc2cc1O	–	–	35.1	–	Soluble	56.1	–	–	–	–	80.5	26.8	8.2	80.1	32.2	61.3	79.7	2.9	6	30.5	Activity [24]: Active; Activity [25]: Active
O=C(O)c1cc2cc(/C=C/c3cccc([N+](=O)[O-])c3)ccc2cc1O	–	–	24.4	–	Soluble	28.8	–	–	–	–	50.5	30.7	7.9	74.4	9.2	66.3	70	1.4	9.7	49.7	–
O=C(O)c1cc2cc(/C=C/c3ccc([N+](=O)[O-])cc3)ccc2cc1O	–	–	43.3	–	Soluble	53.2	–	–	–	–	47.4	34.4	6.5	55.9	11.1	48.4	72.3	2.9	5.8	54.1	–

More lines, main results first:

Activity [1] [%]	Activity [2]	Activity [3] [%]	EC50 [4] [µM]	solubility [5]	Activity [6] [%]	Activity [7] [%]	EC50 [8] [µM]	Activity [9]	Activity [10]	Activity [11] [%]	Activity [15] [%]	IC50 [16] [µM]	Activity [17] [%]	IC50 [18] [µM]	Activity [19] [%]	Activity [20] [%]	IC50 [21] [µM]	IC50 [22] [µM]	Activity [23] [%]	Compound	other results
–	–	26.1	–	Soluble	49.9	–	–	–	–	28.4	26.1	41.8	106	97.8	56.8	98.6	49.6	11	71.5	O=C(O)c1cc2cc(-c3ccccc3)ccc2cc1O	–
88.4	inactive	192	28.9	Soluble	171	68.6	37.2	inactive	inactive	171	207	–	–	–	–	–	–	–	–	CC(C)CCCc1ccc2cc(C(=O)O)ccc2c1	EC50 [26]: 34.6 µM; Activity [12]: inactive; EC50 [13]: 28 µM; Activity [14]: 117%; Activity [27]: 102%
